Values joined by “and” are separate entries in the source; they are usually repeats but may differ in a detail not shown here. Identical values can stand only once. Values belong to the compound of their own block, whether it stands above or below them. Active and inactive are the calls of the source. The rule behind the calls is not given here.
Tests used:
Cavia porcellus [1] = species: Cavia porcellus; assay: In vitro contractile response of histamine at 0.5 ug/mL in guinea pig ileum; assay type: functional
Summary of the method: (§1)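 Isolated guinea pig ileum, H1 activity. Value is the concentration giving 50% of the contractile response of histamine at 0.5 μg/mL, taken from dose-response curves. Reported as mean ± SEM of three separate dose-response determinations. Response sensitivity checked with mepyramine.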

[2] = Concentration of compound which gives 20% increase in the force contraction in ferret papillary muscle.; assay type: functional, Mustela putorius furo, Muscle tissue
Summary of the method: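 Ferret papillary muscle force of contraction. C20 is the concentration giving a 20% increase in force. Values come from individual experiments; where three or more runs were done, the mean and range are given. NR means not reached.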

Rattus norvegicus = assay: In vivo effect on gastric acid secretion in rat was determined after subcutaneous administration; assay type: functional; conditions: Stomach, sc
Summary of the method: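 Rats, subcutaneous dosing, gastric acid secretion measured by the method of Hagiwara and co-workers. ED50 = dose giving a 50% increase in acid secretion over control. Mean ± SEM of three separate dose-response determinations.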

[3] = dp/dt value of the compound; assay type: functional
Summary of the method: (§2)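 Pentobarbital-anesthetized guinea pigs with stomach ligated to contain gastric fluid. After 30 min stabilization, blood pressure, heart rate, LVEDP and LV dP/dtmax were recorded at 1-min intervals. Compound given by iv infusion for 60 min, then monitored 10 min more. Gastric contents were titrated against 0.1 N NaOH. Value is the average maximum % change from control in the 10 min after infusion, mean ± SEM.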

Mustela putorius furo [4] = species: Mustela putorius furo; assay: (§3) In vitro inotropy blocking studies in ferret papillary muscle in the presence of 10 uM cimetidine; B-Blocked; assay type: functional, tissue-based; conditions: Muscle tissue
Summary of the method: (§4)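 Ferret papillary muscle dose-response repeated in the presence of antagonist (cimetidine). A rise of at least 1 order of magnitude in the measured C20 was scored as a blocked inotropic response.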

Mustela putorius furo [5] = species: Mustela putorius furo; assay: (§5) In vitro inotropy blocking studies in ferret papillary muscle in the presence of 100 uM nadolol; NB-Not Blocked; assay type: functional, tissue-based; conditions: Muscle tissue
Summary of the method: (§6)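 Ferret papillary muscle dose-response repeated in the presence of 100 μM nadolol. A rise of at least 1 order of magnitude in the measured C20 was scored as a blocked inotropic response.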

Cavia porcellus [6] = species: Cavia porcellus; assay: In vitro chronotropic effect of histamine at 5 ug/mL in guinea pig atrium; assay type: functional; conditions: Cardiac atrium
Summary of the method: (§7)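 Spontaneously beating guinea pig right atria. Value is the concentration giving 50% of the chronotropic effect of histamine at 5 μg/mL, taken from dose-response curves. Reported as mean ± SEM of three separate dose-response determinations. Response sensitivity checked with cimetidine.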

Cavia porcellus [7] = assay: In vivo percent change total acid secretion in guinea pig was determined at a dose of 75 mg/kg/h; assay type: functional; summary of the method: as §2
Cavia porcellus [8] = assay: In vivo percent change in mean arterial pressure in guinea pig was determined at a dose of 75 mg/kg/h; assay type: functional, Artery; summary of the method: as §2
Cavia porcellus [9] = species: Cavia porcellus; assay: Contractile response of histamine at 0.5 ug/mL in guinea pig ileum; assay type: functional; conditions: Cavia porcellus, Ileum; read-out: EC50; summary of the method: as §1
Cavia porcellus [10] = assay: In vivo percent change airway overflow in guinea pig was determined at a dose of 75 mg/kg/h; assay type: functional
Cavia porcellus [11] = species: Cavia porcellus; assay: Chronotropic effect of histamine at 5 ug/mL in guinea pig atrium; assay type: functional, Cardiac atrium; conditions: Cavia porcellus, Cardiac atrium; read-out: EC50; summary of the method: as §7
Cavia porcellus [12] = assay: In vivo percent change in heart rate in guinea pig was determined at a dose of 75 mg/kg/h; assay type: functional; summary of the method: as §2
Mustela putorius furo [13] = species: Mustela putorius furo; assay: as §3; assay type: functional, tissue-based; conditions: Muscle tissue; remark: listed apart in the source
[14] = Concentration which gives 20% increase in the force contraction in ferret papillary muscle; assay type: functional, Mustela putorius furo, Muscle tissue
Summary of the method: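 Isolated ferret papillary muscle, force of contraction recorded over a dose-response range. C20 = concentration giving a 20% increase in contractile force. Single experiments reported individually; with three or more runs, mean and range given.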

Mustela putorius furo [15] = species: Mustela putorius furo; assay: In vitro inotropy blocking studies in ferret papillary muscle in the presence of 100 uM nadolol; B-Blocked; assay type: functional, tissue-based; conditions: Muscle tissue; summary of the method: as §6
Mustela putorius furo [16] = species: Mustela putorius furo; assay: In vitro inotropy blocking studies in ferret papillary muscle in the presence of 10 uM cimetidine; NB-Not Blocked; assay type: functional, tissue-based; conditions: Muscle tissue; summary of the method: as §4
Cavia porcellus [17] = assay: In vivo percent change in mean arterial pressure in guinea pig was determined at a dose of 1 mg/kg/h; assay type: functional, Artery
[18] = dP/dt value of the compound; assay type: functional; design: unit not given here
Mustela putorius furo [19] = species: Mustela putorius furo; assay: as §5; assay type: functional, tissue-based; conditions: Muscle tissue; remark: listed apart in the source
Summary of the method: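 Ferret papillary muscle inotropic dose-response curves repeated in the presence of each antagonist (nadolol at 100 μM). A rise in C20 of at least one order of magnitude was scored as a blocked response.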

Cavia porcellus [20] = assay: In vivo percent change in airway overflow in guinea pig was determined at a dose of 1 mg/kg/h; assay type: functional
Cavia porcellus [21] = assay: In vivo percent change in heart rate in guinea pig was determined at a dose of 1 mg/kg/h; assay type: functional
Cavia porcellus [22] = assay: In vivo percent change in total acid secretion in guinea pig was determined at a dose of 1 mg/kg/h; assay type: functional
Mustela putorius furo [23] = species: Mustela putorius furo; assay: In vitro inotropy blocking studies in ferret papillary muscle in the presence of 100 uM nadolol; Blocked; assay type: functional, tissue-based; conditions: Muscle tissue; summary of the method: as §6

Structure (SMILES): NCCc1c[nH]cn1 [HISTAMINE]
EC50 (Cavia porcellus [1]): 0.24 µM | C20 [2]: 0.42 uM l-1 | ED50 (Rattus norvegicus): 2.7 mg/kg | dP/dt [3]: 132 | Activity (Mustela putorius furo [4]): Active | Activity (Mustela putorius furo [5]): inactive | EC50 (Cavia porcellus [6]): 0.98 µM

Structure (SMILES): CCCCCCCNCCc1c[nH]cn1
Change (Cavia porcellus [7]): 220% | Change (Cavia porcellus [8]): 15% | EC50 (Cavia porcellus [9]): 7.88 µM | C20 [2]: 1 uM l-1 | ED50 (Rattus norvegicus): 10.7 mg/kg | dP/dt [3]: 155 | Activity (Mustela putorius furo [4]): Blocked | Activity (Mustela putorius furo [5]): Not blocked | Change (Cavia porcellus [10]): 150% | EC50 (Cavia porcellus [11]): 71 µM | Change (Cavia porcellus [12]): 14%

Structure (SMILES): CCCN(CCc1c[nH]cn1)C(C)CCc1ccc(O)cc1 (stereo not given)
Activity (Mustela putorius furo [13]): Blocked | C20 [14]: 4.9 uM l-1 | Activity (Mustela putorius furo [15]): Blocked

Structure (SMILES): O=C(NCCNCCc1c[nH]cn1)c1ccccc1
C20 [14]: >66 uM l-1

Structure (SMILES): Cc1[nH]cnc1CCNCCNC(=O)N1CCOCC1
C20 [14]: >90 uM l-1

Structure (SMILES): Cc1[nH]cnc1CCNCCNC(=O)c1ccc(NS(C)(=O)=O)cc1
C20 [14]: 20 uM l-1 and 40 uM l-1

Structure (SMILES): CC(CCc1ccc(O)cc1)NCCc1c[nH]cn1 (stereo not given)
Activity (Mustela putorius furo [16]): Not blocked | C20 [14]: 2 uM l-1 and 5 uM l-1 | Activity (Mustela putorius furo [15]): Blocked

EC50 (Cavia porcellus [1]): 10.4 µM | EC50 (Cavia porcellus [6]): 4.6 µM
Structure (SMILES): CN(C)CCCSC(=N)N [DIMAPRIT]
Activity (Mustela putorius furo [13]): Blocked | Change (Cavia porcellus [17]): -25% | dP/dt [18]: 93 | Activity (Mustela putorius furo [19]): Not blocked | ED50 (Rattus norvegicus): 3.1 mg/kg | Change (Cavia porcellus [20]): 11% | Change (Cavia porcellus [21]): 19% | Change (Cavia porcellus [22]): 91%

Structure (SMILES): O=C(c1ccccc1)N1CCC(NCCc2c[nH]cn2)CC1
C20 [14]: >27 uM l-1

Structure (SMILES): c1coc(CNCCc2c[nH]cn2)c1
C20 [14]: 27 uM l-1 | Activity (Mustela putorius furo [15]): Blocked

Structure (SMILES): COc1ccc(CCNCCc2c[nH]cn2)cc1OC
Activity (Mustela putorius furo [13]): Blocked | Activity (Mustela putorius furo [15]): Blocked

Structure (SMILES): CC(=O)NCCNCCc1c[nH]cn1
C20 [14]: 46 uM l-1 and 85 uM l-1

Structure (SMILES): C(=C\c1ccccc1)/CCNCCc1c[nH]cn1
Activity (Mustela putorius furo [23]): Blocked | C20 [14]: 14 uM l-1 and 21 uM l-1
